Measurements: ChEMBL document CHEMBL1126594, “Studies directed toward the design of orally active renin inhibitors. 1. Some factors influencing the absorption of small peptides” (J Med Chem, 1993)

Tests used:
[1] = Plasma level by the renin inhibition assay from samples taken at 30 minutes from portal circulation by administering 10 mg/kg intraduodenally to the rat
[2] = Plasma level by the renin inhibition assay from samples taken at 10 minutes from portal circulation by administering 10 mg/kg intraduodenally to the rat
[3] = Plasma level by the renin inhibition assay from samples taken at 10 minutes from systemic circulation by administering 10 mg/kg intraduodenally to the rat
[4] = Partition coefficient (logD7.4); details: octanol/water, pH 7.4
Renin = biological target: T1, Renin (Homo sapiens, UniProt P00797); test: Inhibition of human plasma renin at pH 7.4; assay type: cell-free
T1 sequence (P00797 whole entry): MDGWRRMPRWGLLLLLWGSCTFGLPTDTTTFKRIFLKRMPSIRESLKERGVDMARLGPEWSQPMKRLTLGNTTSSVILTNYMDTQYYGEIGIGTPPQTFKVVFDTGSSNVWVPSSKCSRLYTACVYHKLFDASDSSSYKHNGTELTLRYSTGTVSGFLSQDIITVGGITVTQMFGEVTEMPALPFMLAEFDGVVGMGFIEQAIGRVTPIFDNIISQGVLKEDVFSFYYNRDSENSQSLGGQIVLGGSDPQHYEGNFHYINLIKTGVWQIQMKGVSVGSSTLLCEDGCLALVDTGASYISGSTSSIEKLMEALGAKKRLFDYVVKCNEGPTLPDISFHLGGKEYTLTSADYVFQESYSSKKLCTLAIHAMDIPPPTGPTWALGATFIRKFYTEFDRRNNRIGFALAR
Outline: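 Human plasma renin, pH 7.4; IC50 determined by the previously described method.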

[5] = Plasma level by the renin inhibition assay from samples taken at 30 minutes from systemic circulation by administering 10 mg/kg intraduodenally to the rat
[6] = Integrated area under the plasma drug level-time curve after intraduodenal administration at a dose 10 mg/kg from systemic circulation in salt-depleted cynomolgus monkeys using HPLC assay; assay type: ADME, organism-based, Macaca fascicularis; set-up: dose 10 mg/kg, route intraduodenal; details: cynomolgus monkey
Outline: (§1)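 Salt-depleted cynomolgus monkeys, anesthetized, n = 4; 10 mg/kg intraduodenal in ethanol/HCl (110 mol %) diluted with aqueous hydroxypropyl methylcellulose (25% ethanol final, 10 mg/mL). 5-h experiment, systemic and portal sampling. Plasma (0.40 mL) mixed with 10% Na2CO3, extracted with ethyl acetate, assayed by HPLC; recoveries 75-85%. AUC as ng h/mL; mean ± SEM.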

[7] = Integrated area under the plasma drug level-time curve after intraduodenal administration at a dose 10 mg/kg from portal circulation in salt-depleted cynomolgus monkeys using HPLC assay; assay type: ADME, organism-based, Macaca fascicularis; set-up: dose 10 mg/kg, route intraduodenal; details: cynomolgus monkey; outline: as §1
[8] = Peak plasma drug level after intraduodenal administration at a dose 10 mg/kg from systemic circulation in salt-depleted cynomolgus monkeys using HPLC assay; assay type: ADME, organism-based, Macaca fascicularis; set-up: dose 10 mg/kg, route intraduodenal; details: cynomolgus monkey, read-out: Activity; outline: as §1
[9] = Peak plasma drug level after intraduodenal administration at a dose 10 mg/kg from portal circulation in salt-depleted cynomolgus monkeys using HPLC assay; assay type: ADME, organism-based, Macaca fascicularis; set-up: dose 10 mg/kg, route intraduodenal; details: cynomolgus monkey, read-out: Activity; outline: as §1

concentration at 0.5 h [1] [ng/mL] | concentration at 10 min [2] [ng/mL] | concentration at 10 min [3] [ng/mL] | logD [4] | IC50 (Renin) [nM] | concentration at 0.5 h [5] [ng/mL] | AUC [6] [ng·h/mL] | AUC [7] [ng·h/mL] | Cmax [8] [ng/mL] | Cmax [9] [ng/mL] | SMILES
1800 | 2500 | 190 | 3.91 | 25 | 380 | – | – | – | – | CC(C)C[C@H](O)[C@H](O)[C@H](CC1CCCCC1)NC(=O)[C@H](Cc1cscn1)NC(=O)[C@@H](CC(=O)CN1CCOCC1)Cc1ccccc1
250 | 140 | 93 | – | 17 | 110 | – | – | – | – | CCN1C[C@@H]([C@H](O)[C@H](CC2CCCCC2)NC(=O)[C@H](Cc2c[nH]cn2)NC(=O)[C@H](Cc2ccc(OC)cc2)NC(=O)CC(C)(C)N)OC1=O
53 | 93 | 17 | – | 33 | 13 | – | – | – | – | COc1ccc(C[C@H](NC(=O)CC(C)(C)N)C(=O)N[C@@H](Cc2cscn2)C(=O)N[C@@H](CC2CCCCC2)[C@@H](O)[C@@H](O)CC(C)C)cc1
2300 | 2000 | 86 | 4.39 | 18 | 140 | – | – | – | – | CC(C)C[C@H](O)[C@H](O)[C@H](CC1CCCCC1)NC(=O)[C@H](Cn1cccn1)NC(=O)[C@@H](CC(=O)N1CCN(C)CC1)Cc1ccccc1
1400 | 3500 | 340 | > 4.6 | 88 | 170 | – | – | – | – | CON(C)C[C@H](NC(=O)[C@@H](CC(=O)N1CCOCC1)Cc1ccccc1)C(=O)N[C@@H](CC1CCCCC1)[C@@H](O)[C@@H](O)CC(C)C
23 | 23 | 9 | – | 85 | 6 | – | – | – | – | COc1ccc(C[C@H](NC(=O)CC(C)(C)N)C(=O)N[C@@H](Cc2cccs2)C(=O)N[C@@H](CC2CCCCC2)[C@@H](O)[C@@H](O)CC(C)C)cc1
1200 | 880 | 380 | – | 37 | 620 | – | – | – | – | CC(C)C[C@H](NC(=O)[C@@H](CC(=O)N1CCN(C)CC1)Cc1ccccc1)C(=O)N[C@@H](CC1CCCCC1)[C@@H](O)[C@@H](O)CC(C)C
– | – | – | 3.79 | 93 | – | – | – | – | – | CC(C)C[C@H](O)[C@H](O)[C@H](CC1CCCCC1)NC(=O)[C@H](Cn1ccnc1)NC(=O)[C@@H](CC(=O)N1CCOCC1)Cc1ccccc1
4600 | 3200 | 260 | > 4.5 | 25 | 650 | – | – | – | – | CCCC[C@H](NC(=O)[C@@H](CC(=O)N1CCN(C)CC1)Cc1ccccc1)C(=O)N[C@@H](CC1CCCCC1)[C@@H](O)[C@@H](O)CC(C)C
58 | 28 | 7 | 2.49 | – | 7 | – | – | – | – | CCN1C[C@@H]([C@H](O)[C@H](CC2CCCCC2)NC(=O)[C@H](Cc2cc[nH]n2)NC(=O)[C@@H](CC(=O)N2CCOCC2)Cc2ccccc2)OC1=O
390 | 280 | 55 | – | – | 34 | – | – | – | – | CCN1C[C@@H]([C@H](O)[C@H](CC2CCCCC2)NC(=O)[C@H](Cc2cnc[nH]2)NC(=O)[C@@H](CC(=O)N2CCOCC2)Cc2ccccc2)OC1=O
– | – | – | 4.1 | 11 | – | – | – | – | – | CC(C)C[C@H](O)[C@H](O)[C@H](CC1CCCCC1)NC(=O)[C@H](CN=[N+]=[N-])NC(=O)[C@@H](CC(=O)N1CCOCC1)Cc1ccccc1
1100 | 1900 | 320 | 2.83 | – | 300 | 770 | 3800 | 360 | 3200 | CCN1C[C@@H]([C@H](O)[C@H](CC2CCCCC2)NC(=O)[C@H](Cc2cscn2)NC(=O)[C@@H](CC(=O)N2CCOCC2)Cc2ccccc2)OC1=O
45 | 13 | 16 | – | 69 | 32 | – | – | – | – | CCN1C[C@@H]([C@H](O)[C@H](CC2CCCCC2)NC(=O)[C@H](Cc2cccs2)NC(=O)[C@H](Cc2ccc(OC)cc2)NC(=O)CC(C)(C)N)OC1=O
– | – | – | – | 3.5 | – | – | – | – | – | CC(C)C[C@H](O)[C@H](O)[C@H](CC1CCCCC1)NC(=O)[C@H](Cc1ccn[nH]1)NC(=O)[C@@H](CC(=O)N1CCOCC1)Cc1ccccc1
– | – | – | – | 110 | – | – | – | – | – | CC(C)C[C@H](O)[C@H](O)[C@H](CC1CCCCC1)NC(=O)[C@H](Cc1cccs1)NC(=O)[C@@H](CC(=O)N1CCN(C)CC1)Cc1ccccc1
– | – | – | – | 18 | – | – | – | – | – | CC(C)C[C@H](O)[C@H](O)[C@H](CC1CCCCC1)NC(=O)[C@H](Cc1cscn1)NC(=O)[C@@H](CC(=O)N1CCN(C)CC1)Cc1ccccc1
– | – | – | – | 120 | – | – | – | – | – | COc1ccc(C[C@H](NC(=O)N2CCN(C)CC2)C(=O)N[C@@H](Cc2cscn2)C(=O)N[C@@H](CC2CCCCC2)[C@@H](O)[C@@H](O)CC(C)C)cc1
170 | 190 | 13 | 3.51 | 1.6 | 11 | – | – | – | – | CC(C)C[C@H](O)[C@H](O)[C@H](CC1CCCCC1)NC(=O)[C@H](Cc1c[nH]cn1)NC(=O)[C@@H](CC(=O)N1CCOCC1)Cc1ccccc1
– | – | – | – | 210 | – | – | – | – | – | CC(C)C[C@H](O)[C@H](O)[C@H](CC1CCCCC1)NC(=O)[C@H](CN(C)C)NC(=O)[C@@H](CC(=O)N1CCOCC1)Cc1ccccc1
770 | 1200 | 160 | 3.03 | 170 | 90 | – | – | – | – | COc1ccc(C[C@H](NC(=O)C2CCN(C)CC2)C(=O)N[C@@H](Cc2cscn2)C(=O)N[C@@H](CC2CCCCC2)[C@@H](O)[C@@H](O)CC(C)C)cc1
30 | 67 | 63 | 1.66 | 5.4 | 40 | – | – | – | – | CC(C)C[C@H](O)[C@H](O)[C@H](CC1CCCCC1)NC(=O)[C@H](Cc1c[nH]cn1)NC(=O)[C@@H](CC(=O)N1CCN(C)CC1)Cc1ccccc1
27 | 53 | 21 | 4.02 | 2.8 | 22 | – | – | – | – | CC(C)C[C@H](O)[C@H](O)[C@H](CC1CCCCC1)NC(=O)[C@H](Cc1ccn[nH]1)NC(=O)[C@@H](CC(=O)N1CCN(C)CC1)Cc1ccccc1
240 | 880 | 83 | – | 39 | 24 | – | – | – | – | CCN1C[C@@H]([C@H](O)[C@H](CC2CCCCC2)NC(=O)[C@H](Cc2cscn2)NC(=O)[C@H](Cc2ccc(OC)cc2)NC(=O)CC(C)(C)N)OC1=O
3300 | 2600 | 420 | – | 1600 | 890 | – | – | – | – | CC(C)C[C@H](O)[C@H](O)[C@H](CC1CCCCC1)NC(=O)[C@H](Cc1cscn1)NC(=O)[C@H](Cc1ccccc1)N1CCOCC1
3300 | 4900 | 470 | 3.71 | 110 | 320 | – | – | – | – | CC(C)C[C@H](O)[C@H](O)[C@H](CC1CCCCC1)NC(=O)[C@H](Cc1cn(C)cn1)NC(=O)[C@@H](CC(=O)N1CCOCC1)Cc1ccccc1
540 | 1100 | 170 | – | – | 82 | – | – | – | – | COc1ccc(C[C@H](NC(=O)CC(C)(C)N)C(=O)N[C@@H](Cc2cnc[nH]2)C(=O)N[C@@H](CC2CCCCC2)[C@@H](O)[C@@H](O)CC(C)C)cc1
